This is an account of results in BindingDB's records for doi:10.1016/j.bmcl.2019.08.010 (Stanford University, 2019).

The experiment concerns the target T1, Uridine-cytidine kinase 2 (Homo sapiens, UniProt Q9BZX2).
T1 sequence (Q9BZX2 whole entry): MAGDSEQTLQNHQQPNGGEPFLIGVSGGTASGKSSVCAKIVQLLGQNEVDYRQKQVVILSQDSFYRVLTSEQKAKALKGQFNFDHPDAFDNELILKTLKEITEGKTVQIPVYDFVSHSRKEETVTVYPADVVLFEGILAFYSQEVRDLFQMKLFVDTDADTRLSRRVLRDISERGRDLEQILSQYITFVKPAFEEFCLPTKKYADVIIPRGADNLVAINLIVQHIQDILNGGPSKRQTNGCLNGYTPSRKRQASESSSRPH
Briefly: Inhibition of C-terminally His6-tagged human UCK2 expressed in Escherichia coli BL21(DE3) cells incubated for 15 mins before ATP addition and measured after 60 mins by ADP-Glo kinase assay. The method in brief:
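His6-tagged UCK2 (C-terminal tag), purified by Ni-NTA then ion exchange; UCK2 phosphorylates uridine with ATP and ADP-Glo measures the ADP formed, after depleting leftover ATP, as luciferase luminescence. Run in 1536-well format with 0.5 mg/mL BSA, DMSO up to 3%. Primary screen at 33 μM with hit cut-off of 3 SD of the negative control. Confirmation used 8 half-log concentrations, 0.05–167 µM.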
In general terms: ADP-Glo turns the ADP formed in a reaction into a luminescent signal.

As to `Cc1ccccc1NC(=O)CSCn1[nH]nc2c(=O)nc(Cc3ccc(F)cc3)nc1-2`, 137 µM corresponded to half-maximal inhibition (IC50).
